Assays:
[1] = Aqueous stability assessed as half life at pH 8.0 buffer; type: physicochemical
Procedure, shortened: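 Compound held in pH 8 buffer; remaining amount followed over time by LC/MS to give half-life.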

Genome polyprotein = Genome polyprotein (West Nile virus, UniProt P06935); assay: Inhibition of WNV NS2B-NS3 protease by fluorescence assay
Procedure, shortened: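 Recombinant WNV NS2B-NS3 proteinase (10 nM, active-site titrated against aprotinin) preincubated 60 min at 18 °C with increasing inhibitor concentrations in 10 mM Tris-HCl pH 8.0, 20% glycerol, 0.005% Brij 35. Pyr-RTKR-AMC substrate at 25 μM; initial velocities read continuously at ex 360/em 465 nm. Triplicates; IC50 derived.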

Sequence of Genome polyprotein (P06935 1371-1501 limits assumed): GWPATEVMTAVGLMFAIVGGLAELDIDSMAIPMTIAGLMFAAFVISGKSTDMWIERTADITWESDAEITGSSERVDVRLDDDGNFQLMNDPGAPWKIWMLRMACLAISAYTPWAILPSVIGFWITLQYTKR
Sequence of Genome polyprotein (P06935 1502-2120 limits assumed): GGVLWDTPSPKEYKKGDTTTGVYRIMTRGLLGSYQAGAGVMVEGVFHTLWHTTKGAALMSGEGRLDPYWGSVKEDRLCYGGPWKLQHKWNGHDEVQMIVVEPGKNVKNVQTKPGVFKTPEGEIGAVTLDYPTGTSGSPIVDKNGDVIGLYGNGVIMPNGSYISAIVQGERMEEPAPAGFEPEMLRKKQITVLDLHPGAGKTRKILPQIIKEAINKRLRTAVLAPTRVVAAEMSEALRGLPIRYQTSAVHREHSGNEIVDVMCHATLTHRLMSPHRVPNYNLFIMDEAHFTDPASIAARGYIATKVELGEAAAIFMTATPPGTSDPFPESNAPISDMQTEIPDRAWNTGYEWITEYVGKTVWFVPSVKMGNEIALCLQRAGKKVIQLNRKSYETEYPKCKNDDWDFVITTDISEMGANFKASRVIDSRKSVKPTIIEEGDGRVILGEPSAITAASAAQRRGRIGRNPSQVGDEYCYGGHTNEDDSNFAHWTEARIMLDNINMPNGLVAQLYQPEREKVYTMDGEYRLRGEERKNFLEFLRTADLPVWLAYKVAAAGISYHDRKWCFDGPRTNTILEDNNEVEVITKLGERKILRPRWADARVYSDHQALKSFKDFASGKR

t1/2 [1] [min] | IC50 (Genome polyprotein) [µM] | Structure (SMILES)
> 5760 | 16 | Cc1cc(NC(=O)c2ccccc2)n(-c2ccccc2)n1
90 | 8.71 | COc1ccc(Cn2nc(C)cc2OC(=O)c2c(F)cccc2F)cc1
 | > 100 | COc1ccc(Cn2nc(C)cc2CC(O)c2ccccc2)cc1 (stereo not given)
900 | 4.03 | COc1ccc(Cn2nc(C)cc2OC(=O)c2ccccc2)cc1
 | > 100 | COc1ccc(Cn2nc(C)cc2CC(=O)c2ccccc2)cc1
 | > 100 | COc1ccc(Cn2nc(C)cc2CC(O)c2c(F)cccc2F)cc1 (stereo not given)
780 | 13.8 | COc1ccc(Cn2nc(C)cc2/C=C/c2c(F)cccc2F)cc1
 | 9.43 | Cc1cc(OC(=O)c2c(F)ccc(C)c2F)n(Cc2ccccc2)n1
75 | 9.2 | COc1ccc(S(=O)(=O)n2nc(C)cc2NC(=O)c2ccccc2)cc1
90 | 0.97 | COc1ccc(S(=O)(=O)n2nc(OC(=O)c3c(F)ccc(F)c3F)cc2N)cc1
450 | 1.96 | COc1ccc(S(=O)(=O)n2nc(OC(=O)c3ccc(F)cc3F)cc2N)cc1
 | 5 | COc1ccc(S(=O)(=O)n2nc(OC(=O)c3sccc3C)cc2N)cc1
 | 11.9 | COc1ccc(S(=O)(=O)n2nc(OC(=O)c3ccc(F)c(F)c3F)cc2N)cc1
255 | 1.83 | COc1ccc(S(=O)(=O)n2nc(OC(=O)c3c(F)cc(F)cc3F)cc2N)cc1
 | > 100 | COc1ccc(S(=O)(=O)n2nc(OC(=O)c3ccccc3[N+](=O)[O-])cc2N)cc1
 | 10.7 | COc1ccc(S(=O)(=O)n2nc(OC(=O)c3c(F)c(F)c(C)c(F)c3F)cc2N)cc1
 | 23.9 | COc1ccc(Cn2nc(C)cc2CC(=O)c2c(F)cccc2F)cc1
 | > 100 | COc1ccc(S(=O)(=O)n2nc(OC(=O)c3ccccc3OC)cc2N)cc1
 | 45.5 | COc1ccc(S(=O)(=O)n2nc(OC(=O)c3cccc(C(F)(F)F)c3F)cc2N)cc1
 | 38.8 | COc1ccc(Cn2nc(C)cc2CC(=O)c2ccccc2F)cc1
 | 9.26 | COc1ccc(Cn2nc(C)cc2OC(=O)c2c(F)ccc(C)c2F)cc1
 | 1.22 | COc1ccc(S(=O)(=O)n2nc(OC(=O)c3sccc3Cl)cc2N)cc1
 | 26.2 | COc1ccc(S(=O)(=O)n2nc(OC(=O)c3cc(F)c(F)cc3F)cc2N)cc1
150 | 4.28 | COc1ccc(S(=O)(=O)n2nc(OC(=O)c3c(F)ccc(C)c3F)cc2N)cc1
 | 4.9 | COc1ccc(S(=O)(=O)n2nc(OC(=O)c3cc(F)ccc3F)cc2N)cc1
 | 3.55 | COc1ccc(S(=O)(=O)n2nc(OC(=O)c3ccccc3C)cc2N)cc1
90 | 0.31 | COc1ccc(S(=O)(=O)n2nc(OC(=O)c3c(F)cccc3F)cc2N)cc1
 | 8.04 | Cc1cc(OC(=O)c2c(F)cccc2F)n(Cc2ccccc2)n1
300 | > 100 | COc1ccc(S(=O)(=O)n2nc(OC(=O)c3c(Cl)cccc3Cl)cc2N)cc1

From ChEMBL document CHEMBL1156012, “Structure-activity relationship and improved hydrolytic stability of pyrazole derivatives that are allosteric inhibitors of West Nile Virus NS2B-NS3 proteinase” (Bioorg Med Chem Lett, 2009)
